Mdm2 MdmX PPI: human Mdm2/MdmX binding inhibition | inhibition, % at 8 µM | O15151+Q00987 | SaOS-2 split-luciferase Mdm2/MdmX complementation, luminescence | 330,000 compounds, 3% hits;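 active = inhibition of at least 50% at 8 µM in the primary screen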
Target sequence (O15151 whole entry, looked up): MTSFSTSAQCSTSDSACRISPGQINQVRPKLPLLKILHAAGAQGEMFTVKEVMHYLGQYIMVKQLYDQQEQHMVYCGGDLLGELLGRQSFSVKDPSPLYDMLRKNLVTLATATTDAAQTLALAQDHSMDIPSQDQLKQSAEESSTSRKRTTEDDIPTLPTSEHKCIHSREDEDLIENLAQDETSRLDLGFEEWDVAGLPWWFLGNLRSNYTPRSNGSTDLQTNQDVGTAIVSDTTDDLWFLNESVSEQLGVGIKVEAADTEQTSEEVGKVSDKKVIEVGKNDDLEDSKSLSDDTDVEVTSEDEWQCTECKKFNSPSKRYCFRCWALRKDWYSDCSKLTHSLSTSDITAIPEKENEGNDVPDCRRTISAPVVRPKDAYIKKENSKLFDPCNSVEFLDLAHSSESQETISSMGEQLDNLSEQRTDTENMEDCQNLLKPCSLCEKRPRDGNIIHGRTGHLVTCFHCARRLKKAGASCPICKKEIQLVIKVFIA
Target sequence (Q00987 whole entry, looked up): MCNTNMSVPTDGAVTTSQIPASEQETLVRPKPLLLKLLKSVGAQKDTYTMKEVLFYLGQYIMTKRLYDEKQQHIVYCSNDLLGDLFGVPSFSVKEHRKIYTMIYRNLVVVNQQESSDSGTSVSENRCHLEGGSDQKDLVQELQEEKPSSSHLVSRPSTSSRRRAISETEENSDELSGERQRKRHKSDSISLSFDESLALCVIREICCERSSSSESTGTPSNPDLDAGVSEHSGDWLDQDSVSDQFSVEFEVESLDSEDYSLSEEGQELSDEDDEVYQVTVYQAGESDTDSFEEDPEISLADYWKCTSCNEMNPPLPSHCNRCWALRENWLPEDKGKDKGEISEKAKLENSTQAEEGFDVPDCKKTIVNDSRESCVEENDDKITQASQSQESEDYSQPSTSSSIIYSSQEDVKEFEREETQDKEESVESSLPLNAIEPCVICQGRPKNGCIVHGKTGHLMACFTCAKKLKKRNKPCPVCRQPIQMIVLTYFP
T cruzi inh: T. cruzi replication inhibition; inhibition, % (no concentration beside the values); 300,000 compounds, 1.4% hits; T. cruzi beta-gal in NIH3T3, luminescence, 90 h;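 active = mean inhibition across valid replicates above about 55%, limit read from the data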;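 also: signal also drops with host cell toxicity which is not excluded here; 0% = plate median of DMSO wells and 100% = zero luminescence signal; higher percent means less beta-gal luminescence so fewer parasites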
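assay system = mouse NIH/3T3 fibroblasts infected with β-gal-expressing T. cruzi Tulahuen C4 | input = 5,000 NIH/3T3 host cells per well | buffer or medium = DMEM plus 2% FBS | timing = 3 h host attachment, then at least 90 h co-culture | measured by = GalScreen luminescence, 60 min | evaluation = luminescence reflecting intracellular parasite burden, expressed as percent inhibition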
CHOP UPR activ: apoptotic UPR (CHOP) activation; CHO-CHOP luciferase reporter, luminescence; percent of tunicamycin response over DMSO baseline; 330,000 compounds, 0.34% hits; activation, % at 10 µM;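 active = at 10 µM dose, activation of 40% or more, normalized to positive control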;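 also: 100% = tunicamycin at 10 µg/mL and 0% = DMSO alone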
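Test system: CHO CHOP reporter cells. Input: 500 CHO-CHOP cells per well. Medium: F12 with 10% FBS. Technique: luciferase luminescence. Measure: percent activation relative to tunicamycin control. Dosing: 10 µM compound, 0.5% DMSO. Timing: 16-18 h cell attachment, then 6 h compound exposure, 37 °C.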
CSC inhib: cancer stem cell inhibition. cancer stem cell-like cells viability, luminescence. inhibition, % at 7.5 µM. 300,000 compounds, 1.1% hits; in the data active = inhibition above about 75%; tested in HMLE shEcad cells
Beta cell apopt: beta cell apoptosis inhibition; INS-1E cytokine-induced death, ATP luminescence, 48 h; percent of positive-control rescue, neutral wells zero; protection from apoptosis, % (concentration not given with the values); 300,000 compounds, 0.8% hits; AID 435005;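 active = Every replicate reaches about 75%, or at least half do and their mean reaches it too, limit read from the data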;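 also: 0% = cytokine-treated negative control wells and 100% = positive control rescue; higher means more ATP so stronger rescue from cytokine killing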
XBP1 UPR activ: activators of adaptive arm of unfolded protein response (XBP1); CHO-XBP1 luciferase reporter, IRE1-XBP1 UPR activation, luminescence; percent of tunicamycin response, DMSO as zero; activation, % at 20 µM; 330,000 compounds, 0.33% hits; AID 463104;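 active = versus positive control, 20 µM dose yields 30% or more activation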;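 also: 100% = tunicamycin at 10 µg/mL and 0% = DMSO only wells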
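Test system: CHO-XBP1 luciferase reporter cells | Buffer or medium: Serum-containing F12 medium, 10% FBS | Schedule: 6 h compound exposure at 37 °C, 5% CO2 | Detection: Steady-Glo luciferase glow luminescence, 10 min after reagent addition | Read-out basis: Activation, % of tunicamycin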
Mdm2-MdmX conf: human Mdm2/MdmX binding inhibition, confirmed; shares compounds with Mdm2 MdmX PPI; luminescent assay; inhibition, % at 8 µM; 10,000 compounds, 55% hits; AID 489028; in the data active = inhibition above about 40%
FLuc counter: counter-screen for Mdm2/MdmX inhibitors: full-length luciferase; AID 504607; shares compounds with Mdm2 MdmX PPI; SaOS-2 full-length luciferase counterscreen, luminescence; inhibition, % at 8 µM; 6,200 compounds, 77% hits;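 active = mean inhibition at 8 µM reaching about 37%, which flags the compound as non-specific, limit read from the data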;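 also: p53-null SaOS-2 cells with luciferase driven by a doxycycline-inducible promoter; compound on cells about two nights before reading with doxycycline added after day one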
* hit, by the source's call; · = not tested or not shown. Only some compounds are listed: those with a hit (about 5% of all), similar ones and a draw of the others.

SMILES	Mdm2 MdmX PPI	T cruzi inh	CHOP UPR activ	CSC inhib	Beta cell apopt	XBP1 UPR activ	Mdm2-MdmX conf	FLuc counter
CC(=O)Nc1ccc(NC(=O)/C=C/c2ccc3c(c2)OCO3)cc1	-2	-11	4	48	2	-5	·	·
O=C(Nc1ccc(NC(=O)c2cccnc2)cc1)c1ccccc1	-8	-11	3	-9	0	2	·	·
CCCCN1/C(=C/c2ccc3ccccc3[n+]2CC)Sc2ccccc21	77*	63*	8	·	·	0	76*	32
CC(=O)c1cc(C)ccc1OC(=O)c1ccco1	-10	-6	2	-11	-8	-3	·	·
C[C@@H]1CN([C@H](C)CO)C(=O)c2cc(NC(=O)Nc3cccc4ccccc34)ccc2O[C@H]1CN(C)Cc1ccc(C(F)(F)F)cc1	56*	·	5	·	·	4	29	81*
Cc1ccc(-c2[nH][nH]c(=O)c(=O)c2N=Nc2ccccc2)cc1	61*	-1	0	3	8	5	-2	·
COc1cc(OC)c(OC)cc1CN1CCCC(C(=O)N2CCCCC2)C1 (stereo not drawn)	9	42	1	-5	-4	2	·	·
O=C(Nc1nc2c(s1)CN(Cc1ccccc1)CC2)c1cccc(S(=O)(=O)N2CCc3ccccc32)c1	-8	30	1	41	2	0	·	·
O=C(COC(=O)c1ccc(Cl)cc1)NCC1CCCCC1	-16	·	-1	11	1	-1	·	·
COc1ccc(NC(=O)CCC(=O)N/N=C/c2ccc([N+](=O)[O-])s2)cc1	32	50	2	·	30	-1	·	·
CC(C)Cc1nnc(NC(=O)C2CSC3(C)CCC(=O)N23)s1 (stereo not drawn)	36	0	1	-17	-10	0	·	·
Oc1cccc(NC(=S)N=Nc2c(O)[nH]c3ccc(Br)cc23)c1	56*	17	1	30	7	0	46*	57*
COc1ccc(NC(=S)N=Nc2c(O)[nH]c3ccccc23)cc1	49	48	-1	52	22	3	·	·
CCOC(=O)C(C(C)=O)c1c(Br)c(O)c(O)c2c(C(=O)c3ccc(C)cc3)coc12 (stereo not drawn)	64*	16	39	103*	95*	25	60*	47*
O=C(O)c1cccc(COc2ccc(CO)cc2Cl)c1	90*	-11	-11	48	-6	-10	88*	5
CN1CCN(CC/C=C2/c3ccccc3Sc3ccc(S(=O)(=O)N(C)C)cc32)CC1	67*	29	5	0	-8	-3	27	·
CCN(CC)CCOC(=O)c1ccc(N/C=C(/C#N)c2nc(-c3cccc(OC)c3)cs2)cc1	61*	15	2	15	8	-1	9	·
O=C(NC1CCCCC1)c1ccc([N+](=O)[O-])o1	29	39	11	51	-14	-3	·	·
O=C(NNc1nc2ccc(Cl)cc2s1)c1cc(-c2cccs2)nc2ccccc12	53*	-30	0	109*	6	-1	62*	61*
CCOC(=O)c1c(C)[nH]c(C(=O)OCC(=O)Nc2cc(C)ccc2OC)c1C	99*	5	0	·	5	2	6	·
COCCN(C(=O)COC(=O)/C=C/c1cccc(OC)c1)c1c(N)n(CC(C)C)c(=O)[nH]c1=O	-8	·	-1	·	·	3	·	·
O=[N+]([O-])c1ccc(O)c(-c2nc(-c3ccccc3)c(-c3cccs3)[nH]2)c1	85*	-2	7	100*	49	9	89*	49*
CCN(CC)C(=O)[C@H]1CC(CC(=O)NC/C=C(\C)CCC=C(C)C)C(=O)N2CCc3c([nH]c4ccc(OC)cc34)[C@]12C (stereo partly drawn)	87*	·	9	·	·	19	45*	59*
Cc1ccccc1NC(=O)Cn1c(NCC(C)O)nc2ccccc21 (stereo not drawn)	-11	2	-3	-3	4	-1	·	·
FC(F)(F)c1nc(-c2cccs2)ncc1-c1nnnn1-c1ccc(Cl)cc1	69*	-9	9	26	45	-1	36	·
SMILES	Mdm2 MdmX PPI	T cruzi inh	CHOP UPR activ	CSC inhib	Beta cell apopt	XBP1 UPR activ	Mdm2-MdmX conf	FLuc counter
CC(C)(C)NC(=O)C(c1ccncc1)N(Cc1cccs1)C(=O)Cn1nnc(-c2ccc(F)cc2)n1 (stereo not drawn)	53*	2	-3	-5	25	-2	43*	55*
O=C1[C@H]2[C@@H](c3ccc(F)cc3)N3C(=O)N(c4ccc(Br)cc4)C(=O)[C@@]3(Cc3ccc(Cl)cc3)[C@H]2C(=O)N1C1CCCCC1	85*	-2	4	1	10	0	94*	28
CCOc1cccc2sc(N(CCCN(C)C)C(=O)Cc3ccccc3)nc12	30	15	0	-11	-1	3	·	·
CC(=O)Nc1ccc(C(=O)COC(=O)C2CC3CCCC(C2)C3=O)cc1 (stereo not drawn)	3	1	-1	1	-7	1	·	·
O=[N+]([O-])c1ccc(OCCO)c(P(=O)(c2ccccc2)c2ccccc2)c1	5	5	0	1	0	1	·	·
COc1ccc(C(=O)O/N=C(\N)c2cccc(C)c2)cc1OC	96*	16	2	-2	6	4	50*	137*
COCCn1c(C)cc(C(=O)CSc2n[nH]c(N)n2)c1C	9	-14	1	-20	-3	-2	·	·
CC1=NN(c2ccccc2)C(=O)/C1=C\c1cn(CCC#N)nc1-c1ccc(Cl)cc1	-2	-19	1	4	-7	13	·	·
Cc1nn(CC(=O)Nc2cccc(Cl)c2)c(=O)c2cc(-c3ccccc3)nn12	56*	33	-1	-21	-4	0	12	·
CCC(C)Nc1nc(N)c([N+](=O)[O-])c(Nc2cc(OC)ccc2OC)n1 (stereo not drawn)	69*	28	2	63	1	16	19	·
Cc1ccc(N(C)C2=NC(=O)CS2)cc1Cl	17	-1	-1	-17	-10	-4	·	·
O=C(c1cccc(N2CCCC2=O)c1)N1CCN(c2ccc(F)cc2)CC1	16	-2	2	-7	-8	-1	·	·
COc1cc(NC(=O)COC(=O)c2[nH]c(C)c(C(C)=O)c2C)cc(OC)c1	51*	·	0	-1	-21	-2	24	·
COc1ccc2c(-c3ccc(OCCN4CCCCC4)cc3)c(-c3ccccc3OC)sc2c1	63*	·	6	·	·	6	16	·
CCOC(=O)C1CCN(C(=O)COC(=O)c2ccc(=O)n(Cc3ccccc3)n2)CC1	10	-8	0	-4	-7	0	·	·
CCOC(=O)C1=C(C)N(CCCC(=O)O)C(=O)NC1c1cc2ccccc2c2ccccc12 (stereo not drawn)	8	-4	2	-1	-7	2	·	·
Cc1ccc(S(=O)(=O)CC(=O)c2ccc3c(c2)OCCO3)cc1	13	3	2	-3	·	3	·	·
